Screening data: PubChem BioAssay, several laboratories
Apaf1 inhib: blocks human Apaf-1 apoptosome activity. inhibition, % at 20 µM. 330,000 tested, 0.71% active. reconstituted apoptosome caspase-3 activity, DEVD-Rh110 fluorescence. AID 489030; active = inhibition of at least 40% at 20 µM;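 also: plate controls were DMSO wells for no effect and DEVD-CHO caspase inhibitor wells for full effect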
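Material: reconstituted apoptosome with Apaf-1, cytochrome c, caspase-9, procaspase-3, dATP. Technique: Rh110 fluorescence intensity. Buffer or medium: pH 7.5 Hepes buffer with CHAPS, BSA, DTT. Times: 30 min plus 50 min, RT.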
PAFAH1B3 FP inh: PAFAH1B3 (human) inhibition | 340,000 tested, 0.28% active | recombinant PAFAH1B3, FP-rhodamine probe, fluorescence polarization | inhibition, % at 3.39 µM | Q15102;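 active = inhibition above the screen-wide average of all tested compounds plus 3 SD, cut at about 25% in these data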;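 also: 0% = enzyme with DMSO only and 100% = wells lacking PAFAH1B3 protein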
Target sequence (Q15102 whole entry, looked up): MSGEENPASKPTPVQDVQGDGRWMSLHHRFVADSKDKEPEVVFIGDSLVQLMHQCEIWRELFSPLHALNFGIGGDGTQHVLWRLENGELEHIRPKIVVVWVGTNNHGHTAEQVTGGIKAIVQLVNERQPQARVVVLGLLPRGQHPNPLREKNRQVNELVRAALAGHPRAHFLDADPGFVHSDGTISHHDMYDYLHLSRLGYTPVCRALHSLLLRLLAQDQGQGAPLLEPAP
pPAFAH FP inh: inhibitors of human plasma PAF acetylhydrolase (pPAFAH); recombinant pPAFAH, FP-rhodamine probe fluorescence polarization; 330,000 tested, 1.5% active; Q13093; inhibition, % at 3.39 µM;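 active = inhibition above the mean inhibition across the screen plus 3 SD, cut at about 25% in these data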;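 also: inhibitors block binding of the rhodamine activity-based probe so polarization drops; 0% = enzyme with DMSO and 100% = wells lacking pPAFAH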
PAFAH1B2 FP inh: inhibitors of human PAFAH1B2. AID 492953. recombinant PAFAH1B2, FP-rhodamine activity probe, fluorescence polarization. P68402. inhibition, % at 3.39 µM. 340,000 tested, 1.2% active;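 active = inhibition above the mean of all tested compounds plus 3 SD, cut at about 24% in these data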;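 also: 0% = enzyme with DMSO and 100% = wells lacking PAFAH1B2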
Target sequence (P68402 whole entry, looked up): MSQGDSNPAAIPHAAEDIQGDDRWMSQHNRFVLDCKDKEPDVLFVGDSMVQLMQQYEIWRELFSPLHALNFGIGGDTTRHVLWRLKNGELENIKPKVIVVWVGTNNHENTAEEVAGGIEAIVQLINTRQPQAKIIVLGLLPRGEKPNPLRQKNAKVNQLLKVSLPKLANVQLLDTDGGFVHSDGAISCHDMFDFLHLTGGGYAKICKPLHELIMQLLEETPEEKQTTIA
PAFAH2 FP inh: PAFAH2 (human) inhibition. recombinant PAFAH2, FP-rhodamine activity probe, fluorescence polarization. Q99487. 340,000 tested, 0.99% active. AID 492956. inhibition, % at 3.39 µM;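 active = inhibition above the mean over all tested compounds plus 3 SD, cut at about 30% in these data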;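 also: inhibitors block probe labeling of enzyme so polarization drops; 0% = enzyme with DMSO and 100% = wells lacking PAFAH2 protein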
PAFAH2 FP conf: confirmation of human PAFAH2 inhibitors; shares compounds with PAFAH2 FP inh; recombinant PAFAH2, FP-rhodamine activity probe, fluorescence polarization; inhibition, % at 3.39 µM; 2,300 tested, 65% active;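 active = mean inhibition over three repeats above a set limit taken from the earlier primary screen, cut at about 30% in these data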;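 also: inhibitor blocks binding of rhodamine activity probe so polarization falls; 0% = enzyme with DMSO and 100% = wells lacking PAFAH2 protein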
Starred values were filed as active, the others as inactive. Rows were chosen to be rich in hits. Some 3.1% of all compounds tested hit in one or more screens of this group.

Screening Cc1c(C(=O)OCC(=O)Nc2ccc3c(c2)OCO3)cccc1[N+](=O)[O-] returned Apaf1 inhib 15, PAFAH1B3 FP inh -4, pPAFAH FP inh 4, PAFAH1B2 FP inh 6, PAFAH2 FP inh 72* and PAFAH2 FP conf 64*.
Screening Cc1cccc(C(=O)Nc2sc(C)c(-c3ccccc3)c2C#N)c1 returned Apaf1 inhib 17, PAFAH1B3 FP inh -4, pPAFAH FP inh -1, PAFAH1B2 FP inh 1, PAFAH2 FP inh 47* and PAFAH2 FP conf -1.
`O=C(CCC(=O)N(CC(=O)NC1CCCC1)Cc1ccccc1Cl)Nc1nccs1` gave Apaf1 inhib 6, PAFAH1B3 FP inh 2, pPAFAH FP inh 2, PAFAH1B2 FP inh 8 and PAFAH2 FP inh 3.
Screening O=C(COC(=O)/C=C/c1ccccc1)Nc1ccc2c(c1)OCCO2 returned Apaf1 inhib -1, PAFAH1B3 FP inh -7, pPAFAH FP inh 8, PAFAH1B2 FP inh 4, PAFAH2 FP inh 69* and PAFAH2 FP conf 56*.
`CCOCCOC(=O)NCCCCCCNC(=O)OCCOCC` gave Apaf1 inhib -4, PAFAH1B3 FP inh 9, pPAFAH FP inh 3, PAFAH1B2 FP inh 1, PAFAH2 FP inh 60* and PAFAH2 FP conf 47*.
`Nc1cccc(C(=O)OCC(=O)NC2CCCc3ccccc32)c1` (stereo not drawn) gave Apaf1 inhib 1, PAFAH1B3 FP inh 4, pPAFAH FP inh 11, PAFAH1B2 FP inh -3, PAFAH2 FP inh 53* and PAFAH2 FP conf 28.
Cc1ccc(/C=N/NC(=O)c2ccc(-n3cnnn3)cc2)cc1 was read as Apaf1 inhib -1, PAFAH1B3 FP inh 3, pPAFAH FP inh 1, PAFAH1B2 FP inh 7 and PAFAH2 FP inh 3.
`COc1cc(/C=C2\SC(=O)N(c3ccccc3Cl)C2=O)cc([N+](=O)[O-])c1O` gave PAFAH1B3 FP inh 20, PAFAH1B2 FP inh 14, PAFAH2 FP inh 36* and PAFAH2 FP conf 23.
`CC1CCC(NC(=O)COC(=O)c2ccc3ncsc3c2)CC1` (stereo not drawn) gave Apaf1 inhib 14, PAFAH1B3 FP inh 5, pPAFAH FP inh -7, PAFAH1B2 FP inh 1, PAFAH2 FP inh 83* and PAFAH2 FP conf 69*.
Screening O=C(OCc1nnc(-c2ccccc2)o1)C1=COCCO1 returned Apaf1 inhib -2, PAFAH1B3 FP inh 0, pPAFAH FP inh 0, PAFAH1B2 FP inh 5, PAFAH2 FP inh 44* and PAFAH2 FP conf 31*.
Screening Cc1ccc2oc(C(=O)Nc3ccc(S(=O)(=O)Nc4ncccn4)cc3)c(C)c2c1 returned Apaf1 inhib 11, PAFAH1B3 FP inh 4, pPAFAH FP inh -2, PAFAH1B2 FP inh -8 and PAFAH2 FP inh 3.
`N#C/C(=C(/O)CCl)c1nc(-c2ccccc2)cs1` gave Apaf1 inhib 0, PAFAH1B3 FP inh -4, pPAFAH FP inh 23, PAFAH1B2 FP inh -1 and PAFAH2 FP inh 19.
Screening CN(C)C(=S)Nc1cccc(-c2n[nH]c(=S)o2)c1 returned Apaf1 inhib 1, PAFAH1B3 FP inh 8, pPAFAH FP inh 3, PAFAH1B2 FP inh -1 and PAFAH2 FP inh -1.
Screening Cc1nc(N2CCN(S(=O)(=O)c3ccccc3C#N)CC2)c2c(-c3ccccc3)csc2n1 returned Apaf1 inhib 2, PAFAH1B3 FP inh -2, pPAFAH FP inh 3, PAFAH1B2 FP inh 0 and PAFAH2 FP inh -3.
O=C(NCCc1ccc(Cl)cc1)c1ccc2nc[nH]c2c1 was read as Apaf1 inhib -8, PAFAH1B3 FP inh 2, pPAFAH FP inh 7, PAFAH1B2 FP inh 24 and PAFAH2 FP inh 4.
Screening NC(=O)c1ccc(-c2c(-c3ccccc3)sc3ccccc23)cc1 returned Apaf1 inhib 8, PAFAH1B3 FP inh 2, pPAFAH FP inh 2, PAFAH1B2 FP inh 8 and PAFAH2 FP inh 0.
Cc1ccc(NC(=O)c2ccccc2NS(=O)(=O)c2ccc(Cl)s2)cc1 was read as Apaf1 inhib -4, PAFAH1B3 FP inh 1, pPAFAH FP inh 9, PAFAH1B2 FP inh 11, PAFAH2 FP inh 71* and PAFAH2 FP conf 74*.
Screening O=C(COC(=O)/C=C/c1ccc(OC(F)F)cc1)NCc1cccs1 returned Apaf1 inhib -5, PAFAH1B3 FP inh 5, pPAFAH FP inh 8, PAFAH1B2 FP inh 3, PAFAH2 FP inh 46* and PAFAH2 FP conf 41*.
`O=C(COC(=O)/C=C/c1ccc(Cl)cc1)Nc1ccccc1` gave Apaf1 inhib 3, PAFAH1B3 FP inh 8, pPAFAH FP inh 3, PAFAH1B2 FP inh 2, PAFAH2 FP inh 73* and PAFAH2 FP conf 72*.
